Six compounds from ChEMBL document CHEMBL4251655 (Eur J Med Chem, 2018) can be followed below.

Data set [1] concerns the target T1, Tyrosine-protein kinase JAK3 (Homo sapiens) (UniProt P52333).
T1 sequence (whole entry): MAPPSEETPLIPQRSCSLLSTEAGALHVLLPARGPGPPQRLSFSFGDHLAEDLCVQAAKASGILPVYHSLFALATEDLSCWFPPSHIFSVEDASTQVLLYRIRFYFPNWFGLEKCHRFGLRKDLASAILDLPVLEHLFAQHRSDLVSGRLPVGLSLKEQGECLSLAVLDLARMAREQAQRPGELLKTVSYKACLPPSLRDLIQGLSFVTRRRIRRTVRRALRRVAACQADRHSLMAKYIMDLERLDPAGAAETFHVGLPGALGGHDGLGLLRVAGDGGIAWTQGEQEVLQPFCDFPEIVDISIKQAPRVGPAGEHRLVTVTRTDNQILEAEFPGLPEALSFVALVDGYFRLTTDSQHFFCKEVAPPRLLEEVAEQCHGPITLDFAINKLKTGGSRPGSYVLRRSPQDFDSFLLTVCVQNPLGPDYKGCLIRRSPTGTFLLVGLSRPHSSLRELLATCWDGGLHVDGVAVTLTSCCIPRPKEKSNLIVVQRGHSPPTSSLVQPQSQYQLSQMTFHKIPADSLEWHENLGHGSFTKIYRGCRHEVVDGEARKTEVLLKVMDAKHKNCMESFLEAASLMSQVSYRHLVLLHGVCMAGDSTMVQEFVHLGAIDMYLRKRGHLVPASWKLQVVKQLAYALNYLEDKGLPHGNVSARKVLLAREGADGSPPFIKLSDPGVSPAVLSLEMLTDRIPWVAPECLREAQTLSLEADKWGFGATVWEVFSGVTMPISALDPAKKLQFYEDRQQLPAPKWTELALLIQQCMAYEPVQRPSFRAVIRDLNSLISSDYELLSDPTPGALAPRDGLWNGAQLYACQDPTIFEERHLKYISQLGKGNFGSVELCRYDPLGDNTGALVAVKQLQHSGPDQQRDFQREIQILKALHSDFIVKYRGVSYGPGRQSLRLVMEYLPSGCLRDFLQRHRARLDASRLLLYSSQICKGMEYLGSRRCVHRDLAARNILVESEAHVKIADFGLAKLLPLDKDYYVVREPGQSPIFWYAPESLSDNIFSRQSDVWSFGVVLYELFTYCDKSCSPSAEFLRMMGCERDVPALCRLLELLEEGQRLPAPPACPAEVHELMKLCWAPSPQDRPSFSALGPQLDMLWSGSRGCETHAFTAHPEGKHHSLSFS
Put plainly: Inhibition of recombinant human GST-tagged JAK3 expressed in baculovirus expression system at 1 uM relative to control. Put shortly: (§1)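 Forty-kinase selectivity panel; each compound tested at a single 1 µM concentration in the presence of 1 mM ATP; result given as percent inhibition.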

The target of data set [2] is T2, Serine/threonine-protein kinase Nek2 (Homo sapiens) (UniProt P51955).
T2 sequence (whole entry): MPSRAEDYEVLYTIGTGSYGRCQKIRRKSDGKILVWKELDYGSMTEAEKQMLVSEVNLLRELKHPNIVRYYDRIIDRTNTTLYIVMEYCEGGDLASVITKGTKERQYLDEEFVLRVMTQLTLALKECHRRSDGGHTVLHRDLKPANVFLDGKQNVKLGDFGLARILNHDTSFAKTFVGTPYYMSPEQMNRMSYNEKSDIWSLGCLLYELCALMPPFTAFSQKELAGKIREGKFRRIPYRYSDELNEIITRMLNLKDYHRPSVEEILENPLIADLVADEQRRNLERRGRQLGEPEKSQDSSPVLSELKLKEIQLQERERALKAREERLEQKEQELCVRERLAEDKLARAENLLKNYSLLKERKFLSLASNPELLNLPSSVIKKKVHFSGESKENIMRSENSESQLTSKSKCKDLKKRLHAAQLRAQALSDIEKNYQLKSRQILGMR
Put plainly: Inhibition of recombinant human full length His-tagged NEK2 expressed in baculovirus expression system at 1 uM relative to control. Put shortly:
as §1

In data set [3] the target is cAMP-dependent protein kinase catalytic subunit alpha (Homo sapiens) (UniProt P17612). Put plainly: Inhibition of recombinant human His-tagged PRKACA expressed in Escherichia coli at 1 uM relative to control. Summed up:
as §1

A short description of data set [4]: Thermodynamic solubility of the compound at pH 7.4. It counts as physicochemical. The conditions noted are these: buffer, read-out: Therm_solubility.
The nature of data set [5]: Clearance in rat at 1 mg/kg, iv by LC-MS/MS analysis. It counts as ADME, organism-based. To be noted: in vivo. Put shortly:
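Rat, single 1 mg/kg intravenous dose.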

Data set [6] is described as follows: Clearance in rat hepatocytes assessed per million cells. Type of data set: ADME, cell-based, Hepatocyte.
Data set [7] in a line: Oral bioavailability in rat at 1 mg/kg administered via gavage. Type of data set: ADME, organism-based. The conditions noted are these: in vivo. Summed up: (§2)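 Rat, oral dosing as a solution.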
Data set [8] deals with Fibroblast growth factor receptor 1 (Homo sapiens) (UniProt P11362). Put plainly: Inhibition of recombinant human His-tagged FGFR1 cytoplasmic domain expressed in baculovirus expression system at 1 uM relative to control. Summed up:
as §1

The nature of data set [9]: Oral bioavailability in rat at 5 mg/kg administered via gavage. Type of data set: ADME, organism-based. The conditions noted are these: in vivo. Summed up: as §2

≈ marks a conversion by molar mass, not a printed value. A value given as a limit tells only on which side of the number the result lay.

Sequence of Fibroblast growth factor receptor 1 (Homo sapiens) (P11362 22-822 limits assumed): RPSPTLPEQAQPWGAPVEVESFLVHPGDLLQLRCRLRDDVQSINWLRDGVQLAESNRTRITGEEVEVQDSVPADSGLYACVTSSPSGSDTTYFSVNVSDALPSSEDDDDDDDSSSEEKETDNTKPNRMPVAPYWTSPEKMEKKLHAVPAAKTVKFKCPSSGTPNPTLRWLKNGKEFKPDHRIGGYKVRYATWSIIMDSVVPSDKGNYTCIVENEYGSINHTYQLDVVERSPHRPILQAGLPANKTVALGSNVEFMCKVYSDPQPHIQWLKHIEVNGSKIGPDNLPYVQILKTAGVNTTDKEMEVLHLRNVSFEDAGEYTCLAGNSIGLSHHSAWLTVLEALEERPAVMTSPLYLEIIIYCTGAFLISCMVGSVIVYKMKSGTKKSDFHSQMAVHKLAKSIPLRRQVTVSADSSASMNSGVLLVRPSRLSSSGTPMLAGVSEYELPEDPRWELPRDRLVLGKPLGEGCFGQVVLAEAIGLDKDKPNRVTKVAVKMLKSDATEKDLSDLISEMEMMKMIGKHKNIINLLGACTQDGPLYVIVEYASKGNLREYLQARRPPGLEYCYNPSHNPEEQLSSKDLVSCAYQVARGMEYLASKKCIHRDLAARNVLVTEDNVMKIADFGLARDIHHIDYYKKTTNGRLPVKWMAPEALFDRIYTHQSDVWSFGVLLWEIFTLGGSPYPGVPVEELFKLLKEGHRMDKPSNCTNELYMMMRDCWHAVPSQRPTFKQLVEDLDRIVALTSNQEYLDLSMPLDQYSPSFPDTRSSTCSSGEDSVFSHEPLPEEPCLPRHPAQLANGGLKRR

Turning to `COc1ccc(S(C)(=O)=O)cc1C(=O)Nc1cccc(-c2nncn2C(C)C)n1`, the inhibition in [1] was 12%; in data set [2], 1%; in [3], -5%. Moreover, in data set [4], the solubility thermodynamic was determined as 5 µM (≈ 2.08 µg/mL). Besides, the clearance in [5] came to 41 mL/min/kg. The CLH in data set [6] was below 6 µL/min/1e6 cells. Moreover, in data set [7], the bioavailability was 8%.

`COc1ccc(S(N)(=O)=O)cc1C(=O)Nc1cccc(-c2nncn2C(C)C)n1`: the inhibition is -6% in [8], -8% in data set [1] and -3% in [2]. Moreover, the solubility thermodynamic in data set [4] was found to be 1.2 µM (≈ 0.5 µg/mL). For the same compound, in data set [5], the clearance was found to be 35 mL/min/kg. This compound also showed a CLH in [6] below 6 µL/min/1e6 cells. For the same compound, the bioavailability in data set [9] is below 1%.

`COc1cc(C)c(S(C)(=O)=O)cc1C(=O)Nc1cccc(-c2nncn2C(C)C)n1`: the results for the inhibition in data set [8], in [1] and in data set [3] were 2%, 0% and 3%, respectively.

Take `COc1cc(C)c(C(N)=O)cc1C(=O)Nc1cccc(-c2nncn2C(C)C)n1`: the values for the inhibition in data set [8], in data set [1] and in data set [3] were 2%, 3% and -1%, respectively.

Take `COc1cc(C)c(S(N)(=O)=O)cc1C(=O)Nc1cccc(-c2nncn2C(C)C)n1`: the inhibition in [8] stood at 2%; in [1], 16%; in data set [2], 0%; in [3], 1%.

In the case of `COc1ccc(C(N)=O)cc1C(=O)Nc1cccc(-c2nncn2C(C)C)n1`, the values for the inhibition in data set [8] and in data set [3] were -2% and -1%, respectively.
